Screens as filed in PubChem.
Many of the other results were omitted from the sample, so hits are more common in it than they were.
IDH1 mut inh: blocks human IDH1 R132H reductase activity | O75874 | diaphorase/resazurin fluorescence, 60 min | inhibition, % at 10 µM | hit rate 0.18% among 70,000 | AID 624101; in the data active = inhibition above about 34%; inconclusive = no clear call, values can overlap the other calls; inactive = below about 11%;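 note: 0% = DMSO and 100% = no enzyme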
T cruzi growth-1: T. cruzi proliferation inhibition; T. cruzi beta-gal in NIH3T3, GalScreen luminescence, 90 h; inhibition, % at 8.34 µM; hit rate 5.9% among 77,000; AID 624255;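 active = mean inhibition above about 93%, with at least 55% of replicates each passing it, limit read from the data, passing the limit was not always enough; inconclusive = only one of those two conditions holds; inactive = neither condition holds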
GASC1 inh: KDM4C (human) demethylase inhibition; Q9H3R0; GST-KDM4C 2-372, H3K9me3 peptide, LANCE TR-FRET; inhibition, % at 12.5 µM; hit rate 0.15% among 96,000; AID 720574;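 active = mean replicate inhibition above about 25%, with at least 55% of replicates also reaching it, limit read from the data, passing the limit was not always enough; inconclusive = only one of those two conditions met; inactive = neither condition met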
Target sequence (Q9H3R0 2-372 limits assumed): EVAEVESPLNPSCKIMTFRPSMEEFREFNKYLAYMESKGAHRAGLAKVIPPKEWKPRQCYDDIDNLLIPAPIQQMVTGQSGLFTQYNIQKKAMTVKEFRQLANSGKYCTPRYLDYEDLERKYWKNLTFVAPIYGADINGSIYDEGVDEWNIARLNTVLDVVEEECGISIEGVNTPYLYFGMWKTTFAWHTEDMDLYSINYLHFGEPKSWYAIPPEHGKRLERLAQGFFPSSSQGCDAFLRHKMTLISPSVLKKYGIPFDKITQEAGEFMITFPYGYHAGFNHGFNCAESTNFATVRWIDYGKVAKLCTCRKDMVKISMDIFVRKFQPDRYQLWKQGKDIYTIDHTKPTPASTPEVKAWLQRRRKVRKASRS
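Test system – GST-tagged GASC-1 (JMJD2C) catalytic fragment, aa 2-372 · Medium – HEPES buffer, pH 7.5, plus ascorbate · Reagent – H3K9me3 peptide with Fe(II)/2OG · Compound – one test concentration per compound · Timing – 30 min reaction, 60 min detection, RT · Technique – TR-FRET with Eu antibody and ULight streptavidin, EDTA stop · Read-out basis – inhibition from TR-FRET ratio decrease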
T cruzi growth-2: blocks T. cruzi growth in NIH3T3 host cells | shares compounds with T cruzi growth-1 | T. cruzi beta-gal in NIH3T3, GalScreen luminescence, 90 h | inhibition, % at 8.35 µM | hit rate 72% among 5,600;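 active = mean replicate inhibition above about 95% and at least 55% of replicates individually reaching it, limit read from the data; inconclusive = only one of the two criteria is met; inactive = neither criterion is met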
T cruzi growth-3: inhibitors of T. cruzi proliferation. shares compounds with T cruzi growth-1. T. cruzi beta-gal in NIH3T3, GalScreen luminescence, 90 h. inhibition, % at 2.09 µM. hit rate 21% among 5,600;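 active = mean inhibition above about 95%, with at least 55% of replicates also reaching it, limit read from the data; inconclusive = meets just one of the two conditions; inactive = meets neither condition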;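 note: plate controls were neutral control median for no effect and positive control median for full effect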
NIH3T3 tox: kills mouse NIH/3T3 fibroblasts; cytotoxicity (signal decrease), % at 8.35 µM; hit rate 14% among 5,600; shares compounds with T cruzi growth-1; NIH/3T3 viability, CellTiter-Glo ATP luminescence, 90 h; AID 651742;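 active = mean signal decrease across replicates above about 35% based on untreated-well scatter, with enough replicates individually passing, limit read from the data; inconclusive = no rule stated though some were filed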;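 note: 0% = median of neutral control wells and 100% = median of positive control wells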
3T3 cytotox 2: NIH/3T3 (mouse) viability loss | inhibition, % at 24.9 µM | hit rate 56% among 5,600 | NIH/3T3 viability, CellTiter-Glo ATP luminescence, 90 h | shares compounds with T cruzi growth-1;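 active = mean loss of cell viability signal at or above a set limit, and enough replicates individually reaching it; inconclusive = meets only the mean limit or only the replicate share; inactive = meets neither condition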;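 note: 0% = median of neutral control wells and 100% = median of positive control wells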
An asterisk follows results filed as active; u = inconclusive; x = no result given.

SMILES	IDH1 mut inh	T cruzi growth-1	GASC1 inh	others
NC(=O)CSc1nnc(Cc2ccccc2)n1-c1ccccc1	-1	x	x
CCOc1ccc(NC(=O)CSc2nnc(-c3cccs3)n2C)cc1	1	x	x
C[C@@H]1CN([C@H](C)CO)S(=O)(=O)c2ccc(-c3ccccc3F)cc2O[C@@H]1CN(C)C(=O)C1CC1	0	51	1
COC(=O)c1ccccc1NC(=O)C1CC(c2ccc(Cl)c(Cl)c2)=NO1 (configuration not stated)	1	x	x
COCC#Cc1ccc2c(c1)O[C@H](CN(C)Cc1cncnc1)[C@@H](C)CN([C@@H](C)CO)S2(=O)=O	-2	-4	-3
CCCN(C)C[C@@H]1Oc2cc(C#Cc3ccc(OC)cc3)ccc2S(=O)(=O)N([C@H](C)CO)C[C@@H]1C	-3	95	14
C[C@H]1CN([C@@H](C)CO)S(=O)(=O)c2ccc(/C=C/c3ccccc3)cc2O[C@@H]1CN(C)Cc1cncnc1	0	122*	1	T cruzi growth-2=100*;T cruzi growth-3=104*;NIH3T3 tox=69*;3T3 cytotox 2=97*
COCCOC(=O)N1C(=O)[C@@]2(c3cc(C#CCC(C(=O)OC)C(=O)OC)ccc31)[C@H](C(=O)N1CCN(c3ncccn3)CC1)[C@H]1C(=O)O[C@H](c3ccccc3)[C@H](c3ccccc3)N1[C@@H]2c1ccccc1OCCO	0	x	x
CS(=O)(=O)N(CC(=O)Nc1ccc2c(c1)OCCO2)c1cc(Cl)c(Cl)cc1Cl	0	x	x
O=C(C[C@H]1CC[C@@H]2[C@H](COC[C@@H](O)CN2C(=O)Nc2ccc(Cl)cc2)O1)NCCc1ccncc1	x	106*	-2	T cruzi growth-2=96*;T cruzi growth-3=84;NIH3T3 tox=-5;3T3 cytotox 2=-11
CO[C@H]1CN(C)C(=O)c2ccc(NC(=O)c3cccc(F)c3)cc2OC[C@H](C)N(C)C[C@@H]1C	x	x	0
S=C(Nc1cccc(Cl)c1)Nc1cc(-c2ccc(Cl)cc2)[nH]n1	4	x	x
CC(C)NC(=O)N(C)C[C@H]1Oc2ncc(C#Cc3ccccc3F)cc2C(=O)N([C@H](C)CO)C[C@H]1C	-2	72	-2
COc1ccccc1S(=O)(=O)N(C)C[C@@H]1Oc2cc(C#CCC3CCCC3)ccc2S(=O)(=O)N([C@H](C)CO)C[C@@H]1C	0	x	0
O=C(CCCCCC(=O)N/N=C/CCC1CCCCC1)NO	0	x	x
O=C(Cn1c(=O)oc2ccccc21)Nc1ccc(S(=O)(=O)N2CCOCC2)cc1	0	x	x
C[C@@H]1CCCCO[C@@H](CN(C)C(=O)Nc2cccc3ccccc23)[C@@H](C)CN([C@H](C)CO)C(=O)c2cc(NS(=O)(=O)c3ccc(F)cc3)ccc2O1	1	-4	-1
COc1ccc(C(=O)c2ccccc2)c(Oc2nc([N+](=O)[O-])nn2C)c1	8	x	x
CCCC#Cc1ccc2c(c1)O[C@@H](CN(C)C(=O)C1CCC1)[C@H](C)CN([C@@H](C)CO)S2(=O)=O	x	92	-2
COc1ccc(NC(=O)Cn2c(=O)n(-c3ccc(Cl)cc3)c(=O)c3c4c(sc32)CCCC4)cc1	0	x	x
C[C@@H]1CCCCO[C@H](CN(C)CC2CC2)[C@H](C)CN([C@@H](C)CO)C(=O)c2cc(NC(=O)Nc3ccc(C(F)(F)F)cc3)ccc2O1	x	69	-2
C[C@@H]1CN([C@H](C)CO)C(=O)c2cc(NC(=O)Cc3cn(C)c4ccccc34)ccc2O[C@@H]1CN(C)Cc1ccccc1	0	20	-2
O=C(NC[C@H]1N[C@@H](CO)[C@H]1c1ccc(-c2ccccc2)cc1)c1ccccc1F	x	76	-3
O=C(C[C@H]1C[C@@H]2c3cc(NC(=O)Nc4ccccc4)ccc3O[C@@H]2[C@H](CO)O1)NCc1cccc(F)c1	1	39	-3
C[C@@H]1CCCCO[C@@H](CN(C)C(=O)NC2CCCCC2)[C@@H](C)CN([C@H](C)CO)C(=O)c2cc(NS(=O)(=O)c3ccccc3)ccc2O1	x	80	0
CCCC#Cc1ccc([C@H]2[C@H](C#N)N(C(=O)C3CC3)[C@H]2CO)cc1	x	106*	-1	T cruzi growth-2=107*;T cruzi growth-3=89;NIH3T3 tox=-4;3T3 cytotox 2=32*
Cc1ccc(S(=O)(=O)N(C)C[C@@H]2OCCCC[C@H](C)Oc3ccc(NC(=O)NC4CCCCC4)cc3C(=O)N([C@H](C)CO)C[C@@H]2C)cc1	x	99*	0	T cruzi growth-2=107*;T cruzi growth-3=64;NIH3T3 tox=-7;3T3 cytotox 2=0
O=C(C[C@H]1CC[C@H]2[C@@H](COC[C@@H](O)CN2Cc2ccc(Oc3ccccc3)cc2)O1)Nc1nccs1	x	152*	-4	T cruzi growth-2=102*;T cruzi growth-3=18;NIH3T3 tox=-4;3T3 cytotox 2=17
CSc1ccccc1NC(=O)CSc1nnnn1-c1ccccc1F	1	x	x
